In ChEMBL document CHEMBL1139827, “Synthesis and pharmacological profile of serofendic acids A and B” (Bioorg Med Chem, 2007):
Activity calls are given as the source filed them. The rule behind the calls is not given here.

Key:
[1] = Total clearance in Sprague-Dawley rat at 1 mg/kg, iv; assay type: ADME, organism-based; design: dose 1 mg/kg, route intravenous; settings: in vivo
Procedure, shortened: (§1)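 Fasted SD rats (n = 3, 290–260 g) given 1 mg/kg iv, dosing solution 1 mg/ml in 30% DMSO/5% glucose. Blood sampled at 0.25, 0.5, 1, 2, 4, 6 and 8 h. Plasma (0.1 ml) mixed with MeOH/HClO4 (500:1, 0.2 ml), centrifuged 12,000 rpm for 5 min and filtered. Plasma PK parameters derived from these samples.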

[2] = Half life in Sprague-Dawley rat at 1 mg/kg, iv; assay type: ADME, organism-based; design: dose 1 mg/kg, route intravenous; settings: in vivo; procedure, shortened: as §1
[3] = Volume of distribution at steady state in Sprague-Dawley rat at 1 mg/kg, iv; assay type: ADME, organism-based; design: dose 1 mg/kg, route intravenous; settings: in vivo, read-out: Vdss; procedure, shortened: as §1
[4] = Ratio of drug level in brain to plasma in Sprague-Dawley rat at 1 mg/kg, iv after 0.5 hr; assay type: ADME, organism-based; design: dose 1 mg/kg, route intravenous; settings: read-out: BPR
Procedure, shortened: (§2)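 SD rats (n = 3, fasted) given 1 mg/kg iv in 30% DMSO/5% glucose. Brain and blood taken at 0.5 and 2 h. Brain homogenized (20% saline). Brain homogenate or plasma (0.1 ml) treated with MeOH/HClO4 (500:1, 0.2 ml), centrifuged 12,000 rpm for 5 min, filtered. Brain-to-plasma concentration ratio calculated.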

[5] = Ratio of drug level in brain to plasma in Sprague-Dawley rat at 1 mg/kg, iv after 2 hrs; assay type: ADME, organism-based; design: dose 1 mg/kg, route intravenous; settings: read-out: BPR; procedure, shortened: as §2
[6] = AUC in Sprague-Dawley rat at 1 mg/kg, iv; assay type: ADME, organism-based; design: dose 1 mg/kg, route intravenous; settings: plasma; procedure, shortened: as §1
[7] = system: Cerebral cortex; experiment: Protective effect against glutamate-induced neurotoxicity in fetal rat cerebral cortex after 24 hrs; assay type: functional, tissue-based
Procedure, shortened: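 Wistar fetal rat cortical neurons (E17–19) grown on polyethyleneimine-coated coverslips, 10 µM cytosine arabinoside added from day 6, used at 11–15 DIV. Exposed to 500 µM Glu for 10 min; compound present 1 h before, during and 24 h after. Viability by trypan blue exclusion, >200 cells per coverslip, five coverslips, mean ± SEM.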

[8] = Half life in Sprague-Dawley rat at 5 mg/kg, po; assay type: ADME, organism-based; design: dose 5 mg/kg, route oral; settings: in vivo
Procedure, shortened: (§3)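 Fasted SD rats (n = 3) dosed orally at 5 mg/kg, 1 mg/ml in 0.5% methyl cellulose. Plasma sampled at 0.25, 0.5, 1, 2, 4, 6 and 8 h. Plasma (0.1 ml) deproteinized with MeOH/HClO4 (500:1, 0.2 ml), spun 12,000 rpm for 5 min, filtered. Bioavailability set against the 1 mg/kg iv dosing.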

[9] = AUC in Sprague-Dawley rat at 5 mg/kg, po; assay type: ADME, organism-based; design: dose 5 mg/kg, route oral; settings: plasma; procedure, shortened: as §3
[10] = Tmax in Sprague-Dawley rat at 5 mg/kg, po; assay type: ADME, organism-based; design: dose 5 mg/kg, route oral; settings: in vivo; procedure, shortened: as §3
[11] = Oral bioavailability in Sprague-Dawley rat at 5 mg/kg; assay type: ADME, organism-based; settings: in vivo; procedure, shortened: as §3
[12] = Cmax in Sprague-Dawley rat at 5 mg/kg, po; assay type: ADME, organism-based; design: dose 5 mg/kg, route oral; settings: in vivo; procedure, shortened: as §3
[13] = system: Cerebral cortex; experiment: Protective effect against glutamate-induced neurotoxicity in fetal rat cerebral cortex at 1 uM after 24 hrs; assay type: functional, tissue-based
Procedure, shortened: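 Primary cortical neurons from fetal Wistar rats (17–19 days gestation), used after 11–15 days in vitro; cytosine arabinoside 10 µM added at day 6. Compound present 1 h before, during and 24 h after 10 min exposure to 500 µM Glu. Viability by trypan blue exclusion (>200 cells/coverslip, five coverslips), % unstained cells; means ± SEM.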

SMILES | clearance [1] [mL/min/kg] | half-life [2] [min] | Vd [3] [L/kg] | Kp at 0.5 h [4] | Kp at 2 h [5] | AUC [6] [ng·h/mL] | Activity [7] | half-life [8] [min] | AUC [9] [ng·h/mL] | Tmax [10] [min] | bioavailability [11] [%] | Cmax [12] [ng/mL] | Activity [13]
COC(=O)[C@@]1(C)CCC[C@@]2(C)[C@@H]3C[C@@H]4CC[C@@]3(CC[C@@H]21)[C@H](O)[C@H]4C[S+](C)[O-] (stereo partly drawn) [SEROFENDIC ACID METHYLESTER] | 14.7 | 33 | 0.57 | 2.2 | 2.21 | 1440 |  |  |  |  |  |  | 
C[S@+]([O-])C[C@H]1[C@H]2CC[C@@]3(CC[C@H]4[C@@](C)(CCC[C@]4(C)C(=O)O)[C@@H]3C2)[C@@H]1O [SEROFENDIC ACID A] | 8.67 | 28.8 | 0.33 |  |  | 1950 | Active |  |  |  |  |  | 
C[S@@+]([O-])C[C@H]1[C@H]2CC[C@@]3(CC[C@H]4[C@@](C)(CCC[C@]4(C)C(=O)O)[C@@H]3C2)[C@@H]1O [SEROFENDIC ACID B] | 6 | 39 | 0.33 | 0.021 |  | 2780 | Active | 234 | 5640 | 19.8 | 41 | 2050 | 
C[C@]12N[C@H](Cc3ccccc31)c1ccccc12 |  |  |  |  |  |  |  |  |  |  |  |  | Active
